Activity calls are given as the source filed them. The calls are words filed in the database; no cut-off is given here.
Columns and labels:
[1] = biological target: T1, Protein deacetylase HDAC6 (Homo sapiens) (UniProt Q9UBN7); conditions: 50 nM
T1 sequence (whole entry): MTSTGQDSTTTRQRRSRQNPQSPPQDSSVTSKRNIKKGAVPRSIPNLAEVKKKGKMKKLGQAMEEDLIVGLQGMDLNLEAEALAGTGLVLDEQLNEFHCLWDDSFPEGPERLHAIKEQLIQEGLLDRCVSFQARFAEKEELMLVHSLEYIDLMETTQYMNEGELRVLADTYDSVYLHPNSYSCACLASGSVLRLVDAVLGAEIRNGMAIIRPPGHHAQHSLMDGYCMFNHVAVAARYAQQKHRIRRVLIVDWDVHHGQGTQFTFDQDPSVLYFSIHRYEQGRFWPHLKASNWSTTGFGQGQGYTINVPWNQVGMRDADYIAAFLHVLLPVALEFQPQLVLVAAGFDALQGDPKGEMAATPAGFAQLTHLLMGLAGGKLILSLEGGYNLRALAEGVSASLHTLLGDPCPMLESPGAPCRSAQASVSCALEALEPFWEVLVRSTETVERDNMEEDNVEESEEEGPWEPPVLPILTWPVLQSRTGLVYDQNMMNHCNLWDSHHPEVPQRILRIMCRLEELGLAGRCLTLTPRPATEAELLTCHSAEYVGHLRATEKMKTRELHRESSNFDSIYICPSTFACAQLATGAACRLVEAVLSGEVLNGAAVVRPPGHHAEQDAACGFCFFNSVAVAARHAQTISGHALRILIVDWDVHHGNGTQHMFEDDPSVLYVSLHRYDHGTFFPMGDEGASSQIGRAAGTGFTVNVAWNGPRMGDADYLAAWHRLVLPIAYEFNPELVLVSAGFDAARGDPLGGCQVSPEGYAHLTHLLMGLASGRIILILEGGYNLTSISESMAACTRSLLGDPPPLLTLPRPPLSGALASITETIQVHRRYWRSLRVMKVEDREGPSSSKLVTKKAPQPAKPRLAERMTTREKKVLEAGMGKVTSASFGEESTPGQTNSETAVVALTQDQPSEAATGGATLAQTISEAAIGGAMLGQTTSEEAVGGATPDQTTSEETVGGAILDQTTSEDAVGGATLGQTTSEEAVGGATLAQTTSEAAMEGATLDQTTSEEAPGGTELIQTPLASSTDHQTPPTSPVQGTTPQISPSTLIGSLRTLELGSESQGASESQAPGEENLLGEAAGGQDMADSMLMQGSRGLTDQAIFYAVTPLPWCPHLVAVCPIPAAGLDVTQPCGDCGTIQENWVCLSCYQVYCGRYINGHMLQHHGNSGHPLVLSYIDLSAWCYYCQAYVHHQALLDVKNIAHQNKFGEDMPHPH

[2] = biological target: Histone deacetylase 2 (Homo sapiens, UniProt Q92769); assay: Inhibition of full length recombinant human C-terminal GST-tagged HDAC2 expressed in baculovirus-infected insect cells using RHKK(Ac)AMC as substrate after 60 mins by fluorimeter
[3] = system: Mus musculus; assay: Antiarthritic activity in DBA/1J mouse collagen-induced arthritis model assessed as reduction of articular bone erosion in arthritic hind paw at 30 mg/kg, ip administered every morning for 12 to 14 days measured post last dose by microCT method relative to vehicle-treated control; format: functional, organism-based
[4] = system: MV4-11; assay: Cell cycle arrest in human MV4-11 cells at 50 nM to 1 uM after 24 hrs by propidium iodide staining-based flow cytometric method; format: functional
Summary of the method: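 Cells were stained with propidium iodide and analysed by flow cytometry for cell-cycle distribution and the subG1 fraction (fragmented DNA). Representative of at least two independent experiments.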

[5] = biological target: T2, Histone deacetylase 11 (Homo sapiens, UniProt Q96DB2); assay: Inhibition of recombinant human N-terminal His-tagged HDAC11 (1 to 347 residues) expressed in baculovirus-infected insect cells using RHKK(Ac)AMC as substrate by fluorimeter
T2 sequence (Q96DB2 whole entry): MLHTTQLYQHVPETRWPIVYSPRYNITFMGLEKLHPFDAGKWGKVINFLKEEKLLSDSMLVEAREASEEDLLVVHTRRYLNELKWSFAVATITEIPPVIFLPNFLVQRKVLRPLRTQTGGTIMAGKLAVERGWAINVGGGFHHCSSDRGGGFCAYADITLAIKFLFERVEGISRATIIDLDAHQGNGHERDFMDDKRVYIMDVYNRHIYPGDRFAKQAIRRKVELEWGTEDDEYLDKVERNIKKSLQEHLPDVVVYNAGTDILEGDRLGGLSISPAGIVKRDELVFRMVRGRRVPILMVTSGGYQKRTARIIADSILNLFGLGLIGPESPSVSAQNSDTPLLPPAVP

[6] = system: Mus musculus; assay: Antiarthritic activity in DBA/1J mouse collagen-induced arthritis model assessed as decrease in histological scores at 30 mg/kg, ip administered every morning for 12 to 14 days measured during compound dosing relative to vehicle-treated control; format: functional; design: scale not given: the % may be the effect or the level left
Summary of the method: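 Collagen type II-induced arthritis in mice, treated at 30 mg/kg versus vehicle. Arthritic paws were assessed histologically for synovial inflammation, cellular invasion, cartilage degradation and bone erosion.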

Histone deacetylase 2, sequence (Q92769 whole entry): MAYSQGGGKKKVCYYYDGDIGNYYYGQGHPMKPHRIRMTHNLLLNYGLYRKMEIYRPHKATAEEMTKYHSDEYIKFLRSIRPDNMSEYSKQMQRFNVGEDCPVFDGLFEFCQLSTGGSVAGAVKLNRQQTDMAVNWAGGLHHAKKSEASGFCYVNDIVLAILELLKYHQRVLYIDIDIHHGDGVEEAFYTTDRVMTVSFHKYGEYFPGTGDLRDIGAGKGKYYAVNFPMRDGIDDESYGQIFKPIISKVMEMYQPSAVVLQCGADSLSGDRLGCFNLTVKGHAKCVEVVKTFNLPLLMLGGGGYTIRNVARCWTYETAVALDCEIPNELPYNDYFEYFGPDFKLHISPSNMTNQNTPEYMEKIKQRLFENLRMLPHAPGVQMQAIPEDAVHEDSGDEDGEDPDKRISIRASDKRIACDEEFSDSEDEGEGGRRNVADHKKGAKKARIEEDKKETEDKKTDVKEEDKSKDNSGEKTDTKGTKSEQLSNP

CN1C(=O)C2CN(Cc3c2c2ccccc2n3Cc2ccc(C(=O)NO)cc2)C1=O (stereo unspecified) was tested. Which inhibition [1] did it give?
Its inhibition is “Active”.

And the Ki [2]?
The Ki was 774 nM.

What about the Activity [3] of the same compound?
The Activity was “Active”.

And the Activity [4]?
The Activity was “inactive”.

And the Ki [5]?
The Ki was 495 nM.

What about the Activity [6] of the same compound?
The Activity was 50%.

From ChEMBL document CHEMBL4043295, “Marbostat-100 Defines a New Class of Potent and Selective Antiinflammatory and Antirheumatic Histone Deacetylase 6 Inhibitors” (J Med Chem, 2018)
